Results reported in article PMC3383389 (Molecular and Biochemical Parasitology, 2012).

Columns and labels:
TbMCP-1 = biological target: T1, TbMCP-1 (Trypanosoma brucei, UniProt Q386R0); assay: inhibition of FA-Ala-Lys hydrolysis after pre-incubation; assay type: biochemical; settings: read-out: % residual activity at 5 μM
T1 sequence (Q386R0 1-503): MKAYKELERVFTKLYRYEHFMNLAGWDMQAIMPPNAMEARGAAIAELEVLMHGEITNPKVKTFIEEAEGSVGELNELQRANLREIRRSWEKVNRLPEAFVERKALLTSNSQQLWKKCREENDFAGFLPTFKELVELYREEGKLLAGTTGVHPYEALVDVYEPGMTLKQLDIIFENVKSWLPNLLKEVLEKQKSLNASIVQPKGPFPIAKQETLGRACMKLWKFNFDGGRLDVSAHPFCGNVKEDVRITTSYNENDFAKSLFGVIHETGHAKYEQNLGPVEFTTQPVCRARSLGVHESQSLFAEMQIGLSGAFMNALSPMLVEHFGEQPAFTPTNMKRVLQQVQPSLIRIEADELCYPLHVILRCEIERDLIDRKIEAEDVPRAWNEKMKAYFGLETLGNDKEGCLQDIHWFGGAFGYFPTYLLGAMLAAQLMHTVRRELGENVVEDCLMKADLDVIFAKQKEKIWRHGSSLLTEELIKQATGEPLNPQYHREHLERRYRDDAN
Procedure, shortened: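 GST-fused recombinant TbMCP-1 was expressed in E. coli BL21 Codon Plus (DE3), purified on glutathione-agarose and desalted. The enzyme was pre-incubated with test compound (metal chlorides were tested from 1 µM to 1 mM). Activity was then read continuously at 340 nm with 200 µM furyl-acryloyl-Ala-Lys in 100 mM MOPS, pH 7.3, and reported as % residual activity.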

[1] = biological target: Trypanosoma brucei M32 metallocarboxypeptidase TbMCP-1, N-terminally GST-tagged recombinant enzyme (Trypanosoma brucei (Lister 427)); assay: SEC

Row | Compound | remaining activity at 5 µM (TbMCP-1) [%] | stoichiometry N [1]
1 | N=C(N)NCCSC(CC(=O)O)C(=O)O (centres unmarked) [GEMSA] | 9.1 ± 1.2 | –
2 | Trypanosoma brucei M32 metallocarboxypeptidase TbMCP-1, N-terminally GST-tagged recombinant enzyme | – | 2
